5-HT1A blocker = blocks the human serotonin 5-HT1a receptor | P08908 | CHO 5-HT1a Ga15 NFAT-bla reporter, antagonist mode | inhibition, % at 10 µM | actives 0.68% (n = 62,000) | AID 612;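 active = inhibition above the mean of all tested compounds plus 3 SD, cut at about 43% in these data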;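 also: receptor stimulated by 5-CT agonist at 100 nM near EC80; beta-lactamase reporter measured by ratiometric fluorescence of a cleavable substrate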
HTR1E antagonist = antagonists of human 5-HT1E serotonin receptor; CHO 5-HT1E Ga15 NFAT-bla reporter, FRET, antagonist; inhibition, % at 6 µM; actives 0.99% (n = 65,000);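 active = inhibition above a set limit, the mean inhibition across every tested compound plus 3 SD, cut at about 29% in these data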;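 also: signal is the 460 over 535 nm emission ratio of beta-lactamase substrate; 0% = agonist plus DMSO wells and 100% = wells without agonist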
HTR1A agonist = 5-HT1a (human) receptor agonism | CHO 5-HT1a Ga15 NFAT-bla reporter, FRET ratio; 0% basal, 100% maximal reference agonist | P08908 | actives 0.56% (n = 65,000) | AID 567 | activation, % at 10 µM;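 active = activation above the screen-wide mean activation plus 3 SD, cut at about 19% in these data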;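 also: 0% = DMSO wells and 100% = 5-CT at EC100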
5HT1E ag = activates the human 5-HT1E serotonin receptor; AID 574; CHO 5-HT1E Ga15 NFAT-bla reporter, FRET; 0% DMSO wells, 100% control agonist wells; actives 0.69% (n = 65,000); activation, % at 6 µM; P28566;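 active = activation above a set limit, the screen-wide mean activation plus 3 SD, cut at about 8.5% in these data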;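 also: 100% = positive control agonist at 1 µM giving full maximal response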
S1P3 ag = S1P3 (human) receptor agonism | Q99500 | S1P3 NFAT-BLA reporter cells, FRET ratio; relative to 1 µM S1P, basal subtracted | activation, % at 4.5 µM | actives 0.1% (n = 60,000);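 active = activation above the screen-wide mean plus 3 SD, cut at about 4.5% in these data, passing the limit was not always enough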
Target sequence (Q99500 whole entry, looked up): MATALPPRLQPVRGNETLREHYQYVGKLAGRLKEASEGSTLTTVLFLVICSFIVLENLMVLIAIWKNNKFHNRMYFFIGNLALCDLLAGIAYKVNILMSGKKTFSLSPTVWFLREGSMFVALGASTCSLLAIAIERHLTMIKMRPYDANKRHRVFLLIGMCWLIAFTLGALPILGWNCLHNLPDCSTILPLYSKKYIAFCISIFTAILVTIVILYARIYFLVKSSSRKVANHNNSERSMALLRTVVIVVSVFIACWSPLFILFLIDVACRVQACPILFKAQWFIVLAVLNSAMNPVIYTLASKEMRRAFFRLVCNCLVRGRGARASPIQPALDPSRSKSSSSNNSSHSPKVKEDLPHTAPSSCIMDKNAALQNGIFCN
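Measure – % activation relative to 1 µM S1P (100%), per plate · System – stable CHO line with human S1P3, Gα16, NFAT-BLA reporter · Timing – cells plated overnight, compound 4 h 37 °C, substrate 2 h RT · Technique – fluorescent BLA substrate, ex 405 nm, em 460/535 nm ratio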
S1P1 ag pot = agonists and agonism potentiators of human S1P1 receptor; P21453; S1P1 CRE-bla cells, forskolin, beta-lactamase FRET, potentiator mode; S1P1 agonist co-added at EC20, 2 nM; 100% = saturating reference agonist, 0% = basal; AID 449; activation, % at 9.5 µM; actives 0.57% (n = 56,000);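 active = activation above a cutoff set at the mean activation of all tested compounds plus 3 SD, cut at about 54% in these data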;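 also: forskolin at 4 µM as EC80 and the EC20 agonist is SEW2871; 100% = SEW2871 at its EC100 plus forskolin at EC80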
Numbers without * were called inactive; . = no result given. This is a sample that favours compounds with a hit; in the whole collection about 3% have one here.

SMILES | 5-HT1A blocker | HTR1E antagonist | HTR1A agonist | 5HT1E ag | S1P3 ag | S1P1 ag pot
CC(=O)N1CCc2cc(S(=O)(=O)NC(CC(C)C)C(=O)N3CCc4ccccc4C3)ccc21 (configuration not stated) | -3 | -7 | -1 | 0 | 0 | -5
CSc1ncc(Cl)c(C(=O)C(C#N)c2nc3c(C)cc(C)cc3c(=O)[nH]2)n1 (configuration not stated) | 15 | -4 | -1 | -1 | 1 | 35
CCn1c2ccccc2c2nc3cc(S(=O)(=O)N4CCOCC4)ccc3nc21 | 6 | 50* | 3 | 1 | 2 | -57
CN1CCN(Cc2cc(COCc3ccccc3)c3cccnc3c2O)CC1 | 28 | 48* | -2 | 5 | -3 | 3
c1ccc(-c2csc3nnc(SCc4ccc5c(c4)OCO5)n23)cc1 | 2 | 29* | -3 | 1 | 0 | -21
COc1ccc(N2CCN(CCNC(=O)CCCn3c(=O)[nH]c4cc(Cl)ccc4c3=O)CC2)cc1 | -10 | 1 | 0 | 0 | . | .
COc1cccc(C(=O)Nc2ccc(C)cc2)c1 | 4 | -1 | 164* | 1 | . | .
CCN(CC)CCCN1C(=O)C(O)=C(C(=O)c2ccco2)C1c1ccc(C)o1 (configuration not stated) | 2 | 4 | 0 | 1 | . | .
CCOC(=O)C(C)n1ncn2cccc2c1=O (configuration not stated) | -11 | -2 | -4 | 0 | 0 | -1
O=C(c1cccs1)N(Cc1ccco1)Cc1cc2ccccc2[nH]c1=O | -1 | -8 | 51* | 1 | 0 | -37
Clc1ccc2[nH]c3c(NCCCN4CCOCC4)ncnc3c2c1 | . | 23 | 3 | -1 | -2 | -46
Cc1nn(Cc2ccc(Cl)c(Cl)c2)c(C)c1NC(=O)c1cc(CC(C)C)on1 | -1 | 16 | 2 | 1 | -1 | 76*
c1cc(-c2nc3cc(Cc4ccc5oc(-c6ccncc6)nc5c4)ccc3o2)ccn1 | 1 | -2 | -1 | 18* | 0 | -26
Cc1nc(NCCNC(=O)c2ccco2)c2c(C)c(C)sc2n1 | -4 | 32* | -1 | 0 | -1 | 5
O=c1nc(C(F)(F)F)nc2ccccn12 | 9 | -4 | 21* | -1 | -2 | .
CCOC(=O)CC(N)c1ccc2c(c1)OCO2 (configuration not stated) | 16 | 5 | -1 | -1 | 0 | -7
O=C(Nc1nc(=O)c2ccccc2s1)c1ccccc1 | . | 3 | 0 | 0 | -3 | -7
Cn1c(C(=O)N2CCN(c3ccccn3)CC2)cc2c(=O)n(C)c3ccccc3c21 | 1 | 5 | 0 | 21* | -1 | -6
C=CCn1c(=O)c2ccccc2n2c(SCC(=O)c3ccccc3)nnc12 | -11 | 2 | -1 | 1 | 0 | -9
O=C(NCCCN1CCCC1)c1cccc(N2CCCC2=O)c1 | 7 | 0 | -2 | -1 | . | .
Cc1ccccc1OCc1nc2ccccc2c(=O)n1NC(=O)c1ccco1 | . | -4 | 1 | -1 | -4 | 13
Cc1nnc(SCc2cn3ccsc3n2)n(N)c1=O | 6 | 12 | -1 | 0 | -1 | 14
COC(=O)C1CCN(C(=O)C2CCCCC2)CC1 | 6 | 2 | -1 | 0 | -1 | .
Cc1cc(C)nc(NS(=O)(=O)c2ccc(NC(=O)c3ccc4c(c3)OCO4)cc2)n1 | -11 | -1 | 1 | 0 | 0 | -16
Oc1ccccc1-c1cc(-c2ccccc2Cl)[nH]n1 | 24 | -4 | -5 | 1 | -1 | 17
SMILES | 5-HT1A blocker | HTR1E antagonist | HTR1A agonist | 5HT1E ag | S1P3 ag | S1P1 ag pot
Clc1ccccc1N1CCN(c2ncnc3nc[nH]c23)CC1 | -5 | 28 | 66* | 0 | -2 | 0
CCOc1ccc(C2CC(c3cccc(OC)c3OC)n3nnnc3N2)cc1Cl (configuration not stated) | -4 | -8 | 0 | 1 | -1 | 133
O=C(Nc1c2c(nn1-c1ccc(F)cc1)CS(=O)(=O)C2)C12CC3CC(CC(C3)C1)C2 | 15 | 6 | 1 | 0 | . | .
Oc1ccc(CNc2ccccc2)c2cccnc12 | 10 | -11 | -1 | 0 | 0 | -17
CCOC(=O)N1CCC(Nc2c(N3CCN(c4cc(Cl)ccc4C)CC3)c(=O)c2=O)CC1 | -5 | 8 | 64* | 1 | -1 | -2
COc1ccc(-c2nnc(SCc3ccccc3F)o2)cc1OC | 10 | 30* | -1 | 0 | 1 | 42
Clc1cccc(-c2nnc(SCc3nc4ccccc4[nH]3)n2Cc2ccco2)c1 | 27 | 15 | 1 | 1 | 0 | -16
COc1ccc(C2/C(=C(/O)c3ccccc3)C(=O)C(=O)N2CCN2CCOCC2)c(OC)c1 (configuration not stated) | -7 | 1 | -1 | 0 | 0 | -5
CN1CCN(C(=O)CSc2nc(-c3cccs3)cc(-c3cccs3)c2C#N)CC1 | 5 | 20 | -4 | 4 | -1 | 67*
CCC(C)C1C(C#N)=C(N)Oc2n[nH]c(C)c21 (configuration not stated) | 14 | 39* | -1 | 0 | 0 | 29
Cc1nc2ncnn2c(C)c1CCC(=O)Oc1ccccc1 | -8 | -2 | 0 | 0 | 0 | -22
COc1ccccc1N1CCN(C(=O)C2c3ccccc3Oc3ccccc32)CC1 | 55* | 42* | -3 | -1 | -1 | 17
CC(=O)c1c(C)[nH]c(C(=O)OCCCCN2C(=O)c3ccccc3C2=O)c1C | 7 | 15 | 4 | 0 | -2 | 97*
Cc1c(S(=O)(=O)N2CCN(C(=O)c3ccco3)CC2)c(=O)n(C)c(=O)n1C | -3 | -5 | -4 | 1 | -2 | -9
CN=c1oc2ccc(Cl)cc2cc1C(N)=O | 15 | -1 | -2 | 9.8* | -1 | -9
CCOC(=O)c1c(C)c(-c2ccccc2)n(CC(=O)N2CCCC2)c1C | 2 | 4 | 0 | 1 | -1 | -11
Brc1cccc(-c2nnc(SCc3nc4ccccc4[nH]3)o2)c1 | 8 | 29* | -1 | 0 | -2 | 2
COCCn1c(=O)[nH]c2cc(C(=O)NCCN3CCN(c4ccccc4F)CC3)ccc2c1=O | 52* | 12 | 1 | 0 | . | .
COc1ccc(/C=N/n2cncn2)cc1CSc1ccccn1 | . | -8 | 0 | 16* | -5 | -15
c1ccc(CCn2nnnc2C(c2cccnc2)N2CCN(c3nc4ccccc4s3)CC2)cc1 (configuration not stated) | 18 | 2 | 2 | 1 | 0 | -12
O=C(NCc1ccco1)c1cccc(-c2nnc(-c3ccccc3)o2)c1 | 2 | -5 | 1 | 0 | -1 | 9
